IC50 data for 14 molecules are collected here from PMC2213299 (The Journal of Experimental Medicine, 2004).

Where no end group is shown, it is not given here. The star is where a group is joined. αGalNAc = CC(=O)N[C@@H]1[C@@H](O)[C@@H](O)[C@@H](CO)O[C@@H]1*

As usually defined, the IC50 is the point on the concentration scale where inhibition reaches its midpoint. Read a high IC50 as lower potency.

One test has as its target K^b molecules (Mus musculus, UniProt P01901).
Assay: not given
It counts as binding, murine. Put shortly:
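Kb was affinity-purified from filtered Nonidet P-40 lysates of EL-4 cells. 5–10 nM Kb was incubated with a 125I-labelled known Kb-binding peptide plus test compound for 48 h in PBS with 0.05% Nonidet P-40 and protease inhibitors. Bound and free peptide were separated by gel filtration on TSK columns. IC50 is the amount inhibiting 50% of radioligand binding.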
Take AAAAAFAAL [AAAAAFAAL]: the IC50 worked out at 610 nM.

Molecule AAAAFAAL [AAAAFAAL] came in with an IC50 of 75 nM.

The molecule GGGGFGGL [GGGGFGGL] gave an IC50 of 53000 nM.

In turn, SSSSFSSL [SSSSFSSL] gave an IC50 of 509 nM.

Take AIAAAFAAL [AIAAAFAAL]: the IC50 was 240 nM.

Take AIIAAFAAL [AIIAAFAAL]: the IC50 was 10 nM.

AAIAAFAAL [AAIAAFAAL] showed an IC50 of 90 nM.

The target of the next test is K^b molecules (MHC class I H-2K^b) purified from EL-4 cells (mouse (endogenous in EL-4)). Kind of test: radioligand binding.
Turning to AIIASFAAL, the IC50 was determined as 4 nM.

For AIIAS(αGalNAc)FAAL [AIIA(GalNac-O-ser)FAAL], the IC50 was 4 nM.

On to AAAAFAAL, for which the IC50 is 75 nM.

AIIASFAAL (βGal-[1→3]-α-GalNAc-O-serine (TF antigen) at position 5) [AIIA(βGal-[1→3]-α-GalNAc-O-ser)FAAL] had an IC50 of 4 nM.

Regarding AIIAAFAAL, the IC50 worked out at 10 nM.

Take GGGGFGGL: the IC50 is 53000 nM.

SSSSFSSL registered an IC50 of 509 nM.
